Results on two molecules are retold here after ChEMBL document CHEMBL2346664, “Synthesis, characterization and in vitro anticancer evaluation of novel 1,2,4-triazolin-3-one derivatives” (2013).

Where only a bound is given, the exact number is not on record here.

Format in all cases: functional
In test [1] the test system is 786-0. Nature of the test: Growth inhibition of human 786-0 cells after 48 hrs by sulforhodamine B assay. To be noted: 786-0, 48 h. In a few lines:
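NCI 60-cell-line five-dose screen at 0.01, 0.1, 1, 10 and 100 µM final. Cells were plated at 5,000–40,000/well and grown 24 h at 37 °C, 5% CO2, then exposed to drug continuously for 48 h. Adherent cells were fixed with cold TCA (10% final) and stained with SRB; absorbance read at 515 nm. GI50 is the concentration where [(Ti-Tz)/(C-Tz)]×100 = 50, with Tz plates fixed at drug addition.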
Background: In SRB staining, fixed cells bind dye roughly in proportion to their protein.

The subject of test [2] is SF-268. The test can be described thus: Growth inhibition of human SF268 cells assessed as cell growth at 10 '-5 M after 48 hrs by sulforhodamine B assay. The note with it: SF-268, 48 h, read-out: Activity.
Test [3] has as its system HCT-116. Nature of the test: Growth inhibition of human HCT116 cells assessed as cell growth at 10 '-5 M after 48 hrs by sulforhodamine B assay. The note with it: HCT-116, 48 h, read-out: Activity.
Test [4] has as its system CAKI-1. The test can be described thus: Growth inhibition of human CAKI-1 cells assessed as cell growth at 10 '-6 M after 48 hrs by sulforhodamine B assay. The note with it: CAKI-1, 48 h, read-out: Activity. Put shortly: (§1)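 Percent growth at each of the five concentrations of the 48 h continuous-exposure NCI SRB screen. Drug stocks were in DMSO at 400× the top final concentration and diluted in medium with gentamicin. Growth was calculated as [(Ti-Tz)/(C-Tz)]×100 when Ti ≥ Tz, or [(Ti-Tz)/Tz]×100 when Ti < Tz. Tz plates were fixed at drug addition; untreated wells served as control. Absorbance was read at 515 nm.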

The subject of test [5] is ACHN. Nature of the test: Growth inhibition of human ACHN cells assessed as cell growth at 10 '-6 M after 48 hrs by sulforhodamine B assay. To be noted: read-out: Activity. In a few lines: as §1
Test [6] relates to OVCAR-5. The test can be described thus: Growth inhibition of human OVCAR5 cells assessed as cell growth at 10 '-6 M after 48 hrs by sulforhodamine B assay. To be noted: OVCAR-5, 48 h, read-out: Activity.
For test [7], the system named is SK-MEL-5. The test can be described thus: Growth inhibition of human SK-MEL-5 cells assessed as cell growth at 10 '-6 M after 48 hrs by sulforhodamine B assay. The note with it: SK-MEL-5, 48 h, read-out: Activity.
Test [8] concerns Malme-3M. Nature of the test: Growth inhibition of human MALME-3M cells assessed as cell growth at 10 '-6 M after 48 hrs by sulforhodamine B assay. To be noted: read-out: Activity.
Test [9] deals with UACC-257. Nature of the test: Growth inhibition of human UACC257 cells assessed as growth inhibition at 10 uM after 48 hrs by sulforhodamine B assay. To be noted: UACC-257, 48 h, read-out: GI.
Test [10] relates to SF-268. Nature of the test: Growth inhibition of human SF268 cells assessed as growth inhibition at 10 uM after 48 hrs by sulforhodamine B assay. To be noted: SF-268, 48 h, read-out: GI.
Test [11] concerns MOLT-4. The test can be described thus: Growth inhibition of human MOLT4 cells assessed as growth inhibition at 10 uM after 48 hrs by sulforhodamine B assay. To be noted: MOLT-4, 48 h, read-out: GI.
Test [12] relates to SF-539. The test can be described thus: Growth inhibition of human SF539 cells assessed as cell growth at 10 '-6 M after 48 hrs by sulforhodamine B assay. The note with it: SF-539, 48 h, read-out: Activity.
Test [13] deals with HCT-116. Nature of the test: Growth inhibition of human HCT116 cells assessed as cell growth at 10 '-6 M after 48 hrs by sulforhodamine B assay. The note with it: HCT-116, 48 h, read-out: Activity.
Test [14] concerns MDA-MB-468. Nature of the test: Growth inhibition of human MDA-MB-468 cells assessed as cell growth at 10 '-7 M after 48 hrs by sulforhodamine B assay. To be noted: MDA-MB-468, 48 h, read-out: Activity.
Test [15] concerns OVCAR-5. Nature of the test: Growth inhibition of human OVCAR5 cells assessed as cell growth at 10 '-7 M after 48 hrs by sulforhodamine B assay. To be noted: OVCAR-5, 48 h, read-out: Activity.
For test [16], the system named is ACHN. Nature of the test: Growth inhibition of human ACHN cells assessed as cell growth at 10 '-4 M after 48 hrs by sulforhodamine B assay. To be noted: read-out: Activity. In a few lines: as §1
The subject of test [17] is SNB-75. The test can be described thus: Growth inhibition of human SNB75 cells assessed as cell growth at 10 '-4 M after 48 hrs by sulforhodamine B assay. To be noted: SNB-75, 48 h, read-out: Activity.
Test [18] deals with SR. The test can be described thus: Growth inhibition of human SR cells assessed as cell growth at 10 '-4 M after 48 hrs by sulforhodamine B assay. The note with it: read-out: Activity.
Test [19] relates to PC-3. Nature of the test: Growth inhibition of human PC3 cells assessed as cell growth at 10 '-5 M after 48 hrs by sulforhodamine B assay. To be noted: PC-3, 48 h, read-out: Activity.
Test [20] has as its system OVCAR-3. Nature of the test: Growth inhibition of human OVCAR3 cells assessed as cell growth at 10 '-5 M after 48 hrs by sulforhodamine B assay. The note with it: OVCAR-3, 48 h, read-out: Activity.
Test [21] relates to OVCAR-3. The test can be described thus: Growth inhibition of human OVCAR3 cells after 48 hrs by sulforhodamine B assay. To be noted: OVCAR-3, 48 h, read-out: LD50 (the source's name).
In test [22] the test system is HOP-62. Nature of the test: Growth inhibition of human HOP62 cells after 48 hrs by sulforhodamine B assay. To be noted: HOP-62, 48 h. In a few lines:
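NCI 60-cell-line five-dose screen. Cells were plated at 5,000–40,000/well by doubling time and grown 24 h at 37 °C, 5% CO2. Time-zero plates were TCA-fixed. Drug from DMSO stock was tested at 0.01, 0.1, 1, 10 and 100 µM final for 48 h continuous exposure. Read-out was SRB at 515 nm. GI50 is the concentration giving 50% reduction in net protein increase versus untreated control.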

Test [23] concerns NCI-H460. Nature of the test: Growth inhibition of human NCI-H460 cells assessed as cell growth at 10 '-7 M after 48 hrs by sulforhodamine B assay. The note with it: NCI-H460, 48 h, read-out: Activity.
Test [24] can be described thus: Growth inhibition of human EKVX cells assessed as cell growth at 10 '-7 M after 48 hrs by sulforhodamine B assay. The note with it: read-out: Activity.
The subject of test [25] is A549. The test can be described thus: Growth inhibition of human A549 cells assessed as cell growth at 10 '-7 M after 48 hrs by sulforhodamine B assay. To be noted: A549, 48 h, read-out: Activity. Put shortly: as §1
Test [26] concerns K562. The test can be described thus: Growth inhibition of human K562 cells assessed as cell growth at 10 '-7 M after 48 hrs by sulforhodamine B assay. To be noted: K562, 48 h, read-out: Activity.
In test [27] the test system is SK-MEL-28. The test can be described thus: Growth inhibition of human SK-MEL-28 cells assessed as cell growth at 10 '-5 M after 48 hrs by sulforhodamine B assay. The note with it: SK-MEL-28, 48 h, read-out: Activity.
Test [28] deals with OVCAR-5. Nature of the test: Growth inhibition of human OVCAR5 cells assessed as cell growth at 10 '-8 M after 48 hrs by sulforhodamine B assay. The note with it: OVCAR-5, 48 h, read-out: Activity.
Test [29] concerns SNB-75. Nature of the test: Growth inhibition of human SNB75 cells assessed as cell growth at 10 '-8 M after 48 hrs by sulforhodamine B assay. To be noted: SNB-75, 48 h, read-out: Activity.
Test [30] relates to SF-539. Nature of the test: Growth inhibition of human SF539 cells assessed as cell growth at 10 '-8 M after 48 hrs by sulforhodamine B assay. To be noted: SF-539, 48 h, read-out: Activity.
The subject of test [31] is HCT-116. The test can be described thus: Growth inhibition of human HCT116 cells assessed as cell growth at 10 '-8 M after 48 hrs by sulforhodamine B assay. To be noted: HCT-116, 48 h, read-out: Activity.

By GI50 is commonly meant the concentration that inhibits growth by half. Low readings indicate greater sensitivity of the cells, high ones lower sensitivity of the cells. Molecule `Cc1nn(-c2ccc(Cl)cc2)c(=O)n1CCN1CCOCC1` showed a GI50 in test [1] of 5.75 µM. Moreover, the CC50 in test [1] (read-out: pLC50 (the source's name) (converted)) was more than 100 µM. Moreover, the TGI in test [1] (read-out: pTGI) is more than 100 µM.

As for `Cc1cc(=O)oc2cc(OCCn3c(C)nn(-c4ccc(Cl)cc4)c3=O)ccc12`, the growth at 10 µM in test [2] worked out at 52%; in test [3], 21%; in [19] it was 48%; in test [20], 7%; in test [27], 33%. In addition, the growth at 1 µM in test [4] was 68%; in test [5], 95%; in test [6] it was 89%; in test [7], 47%; in test [8] it was 82%; in test [12] it was 88%. In addition, the growth at 1 µM in test [13] came to 86%. Also, the inhibition of growth at 10 µM in [9] was 77.5%; in test [10] it was 49.7%; in test [11], 62.4%. Also, the growth at 0.1 µM is 90% in test [14]; 102% in test [15]; 99% in test [23]; 90% in test [24]; 98% in test [25]; 106% in test [26]. Also, the growth at 100 µM in test [16] was 25%; in test [17] it was -25%; in [18], -13%. The CC50 in test [21] and in test [22] (read-out: LD50 (the source's name)) was more than 1 µM each time. Moreover, in test [22], the GI50 was 3.05 µM. The TGI in [22] was 3.29 µM. Further, the growth at 0.01 µM in test [28] was found to be 105%; in test [29] it was 88%; in test [30] it was 102%; in test [31], 101%.
